Reference: ChEMBL document CHEMBL4765231 (J Med Chem, 2016)
Converted amounts (≈) assume the structure as drawn. The source made the active and inactive calls. The calls are words filed in the database; no cut-off is given here.

What was measured:
Oryctolagus cuniculus [1] = assay: (§1) Cardioprotective activity in New Zealand rabbit model of LAD coronary artery occlusion-induced ischemia-reperfusion injury assessed as inhibition of ST segment elevation intravenously administered with compound for 30 mins followed by induction of ischemia for 15 mins and subsequent reperfusion for 15 mins by electrocardiographic analysis; type: functional
[2] = target: T1, Sodium channel protein type 4 subunit alpha (Homo sapiens, UniProt P35499); assay: Inhibition of NaV1.4 (unknown origin) at 25 Hz frequency by whole cell manual patch clamp technique
Method in brief: (§2)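 Whole-cell manual patch clamp on non-cardiac NaV1.x channels, run at room temperature. Series resistance was compensated 90% so the command potential was reached within microseconds.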

[3] = target: T2, Sodium channel protein type 8 subunit alpha (Homo sapiens, UniProt Q9UQD0); assay: Inhibition of NaV1.6 (unknown origin) at 25 Hz frequency by whole cell manual patch clamp technique; method in brief: as §2
Oryctolagus cuniculus [4] = species on record: Oryctolagus cuniculus; assay: as §1, with “in” for “in New Zealand”, “by measuring maximum efficacy incubated” for “intravenously administered”, “analysis relative to ranolazine” for “analysis”; type: functional; conditions: 0.5 h
[5] = Inhibition of late sodium current channel (unknown origin) at 25 Hz frequency by whole cell patch clamp technique; conditions: Homo sapiens
[6] = Solubility of compound in water; type: physicochemical
NaV1.1 = NaV1.1 (Homo sapiens, UniProt P35498); assay: Inhibition of NaV1.1 (unknown origin) expressed in cells assessed as inhibition of peak INa current at 10 uM at 25 Hz frequency by whole-cell patch clamp method relative to control; type: cell-based; conditions: cells expressing NaV1.1; method in brief: as §2
[7] = Metabolic stability in human microsomes assessed as half life; type: ADME, Microsome
[8] = Metabolic stability in rat microsomes assessed as half life; type: ADME, Microsome
[9] = Metabolic stability in dog microsomes assessed as half life; type: ADME, Canis lupus familiaris, Microsome
Oryctolagus cuniculus [10] = species on record: Oryctolagus cuniculus; assay: Cardioprotective activity in New Zealand White rabbit heart assessed as reversal of ATX-II induced late sodium current prolongation in change in duration of monophasic action potential at 90 percent repolarization at 1 uM by electrocardiographic analysis relative to control; type: functional
NaV1.5 = NaV1.5 (Homo sapiens, UniProt Q14524); assay: Inhibition of human NaV1.5 expressed in HEK293 cells assessed as inhibition of peak sodium current measured at frequency 3 Hz at -20 mV resting membrane potential at 3 uM by electrophysiology assay relative to control; type: cell-based; conditions: HEK293 cells expressing human NaV1.5
Homo sapiens = species on record: Homo sapiens; assay: Inhibition of L-type calcium channel (unknown origin)
Oryctolagus cuniculus [11] = species on record: Oryctolagus cuniculus; assay: Cardioprotective activity in New Zealand White rabbit heart assessed as reversal of ATX-II induced late sodium current prolongation in change in duration of monophasic action potential at 90 percent repolarization by electrocardiographic analysis relative to control; type: functional, tissue-based
Oryctolagus cuniculus [12] = species on record: Oryctolagus cuniculus; assay: Cardioprotective activity in New Zealand rabbit heart assessed as reversal of ATX-II induced late sodium current increase in QT interval by electrocardiographic analysis; type: functional
Oryctolagus cuniculus [13] = species on record: Oryctolagus cuniculus; assay: as §1, with “at 500 nM” for “intravenously administered with compound”; type: functional; conditions: 1 h, time 60 min
Oryctolagus cuniculus [14] = assay: Cardioprotective activity in rabbit model of left circumflex artery ligation-induced ischemia assessed as inhibition of VT-VF at 0.125 to 1.5 mg/kg by electrocardiographic analysis; type: functional, organism-based; conditions: dose 0.125-1.5 mg/kg
Oryctolagus cuniculus [15] = species on record: Oryctolagus cuniculus; assay: Cardioprotective activity in rabbit model of left circumflex artery ligation-induced ischemia assessed as inhibition of VT-VF at 2.5 uM; type: functional, organism-based
Oryctolagus cuniculus [16] = species on record: Oryctolagus cuniculus; assay: Cardioprotective activity in rabbit model of left circumflex artery ligation-induced ischemia assessed as inhibition of VT-VF by electrocardiographic analysis; type: functional, organism-based
Oryctolagus cuniculus [17] = species on record: Oryctolagus cuniculus; assay: Cardioprotective activity in rabbit assessed as decrease in chemically-induced Torsades des Pointes at 2.5 uM by electrocardiographic analysis; type: functional; parameters: scale not given: the % may be the effect or the level left
[18] = target: T3, Sodium channel protein type 1 subunit alpha (Homo sapiens, UniProt P35498); assay: Inhibition of NaV1.1 (unknown origin) at 10 Hz frequency by whole cell manual patch clamp technique; method in brief: as §2
[19] = target: T4, Sodium channel protein type 3 subunit alpha (Homo sapiens, UniProt Q9NY46); assay: Inhibition of NaV1.3 (unknown origin) at 10 Hz frequency by whole cell manual patch clamp technique; method in brief: as §2
[20] = target: T1, Sodium channel protein type 4 subunit alpha; assay: Inhibition of NaV1.4 (unknown origin) at 10 Hz frequency by whole cell manual patch clamp technique; method in brief: as §2
[21] = target: T2, Sodium channel protein type 8 subunit alpha; assay: Inhibition of NaV1.6 (unknown origin) at 10 Hz frequency by whole cell manual patch clamp technique; method in brief: as §2
[22] = target: Sodium channel protein type 10 subunit alpha (Homo sapiens, UniProt Q9Y5Y9); assay: Inhibition of NaV1.8 (unknown origin) at 10 Hz frequency by whole cell manual patch clamp technique; method in brief: as §2
[23] = target: T4, Sodium channel protein type 3 subunit alpha; assay: Inhibition of NaV1.3 (unknown origin) at 25 Hz frequency by whole cell manual patch clamp technique; method in brief: as §2
[24] = target: T3, Sodium channel protein type 1 subunit alpha; assay: Inhibition of peak NaV1.1 (unknown origin) at 10 uM at 10 Hz frequency by manual patch clamp technique
Method in brief: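 Whole-cell manual patch clamp at room temperature, with series resistance compensated 90%.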

[25] = Inhibition of peak sodium current (unknown origin) by manual patch clamp method; parameters: species or system Homo sapiens
[26] = Inhibition of ATX-II induced late sodium current (unknown origin) by manual patch clamp method; parameters: species or system Homo sapiens
[27] = Intrinsic clearance in Sprague-dawley rat hepatocytes; type: ADME, cell-based, Hepatocyte; conditions: read-out: CLH (converted)
[28] = Intrinsic clearance in Beagle dog hepatocytes; type: ADME, cell-based, Canis lupus familiaris, Hepatocyte; conditions: read-out: CLH (converted)
[29] = Intrinsic clearance in cynomolgus monkey hepatocytes; type: ADME, cell-based, Macaca fascicularis, Hepatocyte; conditions: read-out: CLH (converted)
[30] = Intrinsic clearance in human hepatocytes; type: ADME, cell-based, Hepatocyte; conditions: read-out: CLH
Method in brief: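 Clearance measured in pooled human hepatocytes with tritium-labelled compound.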

[31] = Clearance in iv dosed Sprague-Dawley rat; type: ADME, organism-based; conditions: in vivo
[32] = Clearance in iv dosed Beagle dog; type: ADME, organism-based, Canis lupus familiaris; conditions: in vivo
[33] = Clearance in iv dosed cynomolgus monkey; type: ADME, organism-based, Macaca fascicularis; conditions: in vivo
[34] = Volume of distribution at steady state in iv dosed Sprague-Dawley rat; type: ADME, organism-based; conditions: in vivo, read-out: Vdss
[35] = Volume of distribution at steady state in iv dosed Beagle dog; type: ADME, organism-based, Canis lupus familiaris; conditions: in vivo, read-out: Vdss
[36] = Volume of distribution at steady state in iv dosed cynomolgus monkey; type: ADME, organism-based, Macaca fascicularis; conditions: in vivo, read-out: Vdss
[37] = Half-life in iv dosed Sprague-Dawley rat; type: ADME, organism-based; conditions: in vivo
[38] = Half-life in iv dosed Beagle dog; type: ADME, organism-based, Canis lupus familiaris; conditions: in vivo
[39] = Half-life in iv dosed cynomolgus monkey; type: ADME, organism-based, Macaca fascicularis; conditions: in vivo
[40] = Oral bioavailability in Sprague-Dawley rat; type: ADME, organism-based; conditions: in vivo
[41] = Oral bioavailability in Beagle dog; type: ADME, organism-based, Canis lupus familiaris; conditions: in vivo
[42] = Oral bioavailability in cynomolgus monkey; type: ADME, organism-based, Macaca fascicularis; conditions: in vivo
[43] = Permeability of compound across apical to basolateral side in human Caco-2 cells; type: ADME, cell-based; conditions: read-out: permeability
Oryctolagus cuniculus [44] = species on record: Oryctolagus cuniculus; assay: as §1, with “at 0.25 uM” for “intravenously administered with compound”; type: functional; parameters: scale not given: the % may be the effect or the level left; conditions: time 60 min, 1 h
Oryctolagus cuniculus [45] = species on record: Oryctolagus cuniculus; assay: as §1, with “at 0.5 uM” for “intravenously administered with compound”; type: functional; parameters: scale not given: the % may be the effect or the level left; conditions: time 60 min, 1 h
[46] = Toxicity in New Zealand rabbit model of LAD coronary artery occlusion-induced ischemia-reperfusion injury assessed as effect on blood pressure at 0.25 to 0.5 uM; parameters: species or system Oryctolagus cuniculus; conditions: in vivo, dose 0.25-0.5 µM
[47] = Toxicity in New Zealand rabbit model of LAD coronary artery occlusion-induced ischemia-reperfusion injury assessed as effect on heart rate at 0.25 to 0.5 uM; parameters: species or system Oryctolagus cuniculus; conditions: in vivo, dose 0.25-0.5 µM
[48] = Toxicity in New Zealand rabbit model of LAD coronary artery occlusion-induced ischemia-reperfusion injury assessed as effect on ECG interval at 0.25 to 0.5 uM; parameters: species or system Oryctolagus cuniculus; conditions: in vivo, dose 0.25-0.5 µM
[49] = Permeability of compound across basolateral to apical side in human Caco-2 cells; type: ADME, cell-based; conditions: read-out: permeability
[50] = Toxicity in rat assessed as adverse event at > 10 uM; conditions: in vivo
Method in brief: (§3)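 Single ascending dose studies, with CNS-related adverse events monitored.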

[51] = Toxicity in dog assessed as adverse event at > 10 uM; parameters: species or system Canis lupus familiaris; conditions: in vivo; method in brief: as §3

T2 sequence (Q9UQD0 whole entry): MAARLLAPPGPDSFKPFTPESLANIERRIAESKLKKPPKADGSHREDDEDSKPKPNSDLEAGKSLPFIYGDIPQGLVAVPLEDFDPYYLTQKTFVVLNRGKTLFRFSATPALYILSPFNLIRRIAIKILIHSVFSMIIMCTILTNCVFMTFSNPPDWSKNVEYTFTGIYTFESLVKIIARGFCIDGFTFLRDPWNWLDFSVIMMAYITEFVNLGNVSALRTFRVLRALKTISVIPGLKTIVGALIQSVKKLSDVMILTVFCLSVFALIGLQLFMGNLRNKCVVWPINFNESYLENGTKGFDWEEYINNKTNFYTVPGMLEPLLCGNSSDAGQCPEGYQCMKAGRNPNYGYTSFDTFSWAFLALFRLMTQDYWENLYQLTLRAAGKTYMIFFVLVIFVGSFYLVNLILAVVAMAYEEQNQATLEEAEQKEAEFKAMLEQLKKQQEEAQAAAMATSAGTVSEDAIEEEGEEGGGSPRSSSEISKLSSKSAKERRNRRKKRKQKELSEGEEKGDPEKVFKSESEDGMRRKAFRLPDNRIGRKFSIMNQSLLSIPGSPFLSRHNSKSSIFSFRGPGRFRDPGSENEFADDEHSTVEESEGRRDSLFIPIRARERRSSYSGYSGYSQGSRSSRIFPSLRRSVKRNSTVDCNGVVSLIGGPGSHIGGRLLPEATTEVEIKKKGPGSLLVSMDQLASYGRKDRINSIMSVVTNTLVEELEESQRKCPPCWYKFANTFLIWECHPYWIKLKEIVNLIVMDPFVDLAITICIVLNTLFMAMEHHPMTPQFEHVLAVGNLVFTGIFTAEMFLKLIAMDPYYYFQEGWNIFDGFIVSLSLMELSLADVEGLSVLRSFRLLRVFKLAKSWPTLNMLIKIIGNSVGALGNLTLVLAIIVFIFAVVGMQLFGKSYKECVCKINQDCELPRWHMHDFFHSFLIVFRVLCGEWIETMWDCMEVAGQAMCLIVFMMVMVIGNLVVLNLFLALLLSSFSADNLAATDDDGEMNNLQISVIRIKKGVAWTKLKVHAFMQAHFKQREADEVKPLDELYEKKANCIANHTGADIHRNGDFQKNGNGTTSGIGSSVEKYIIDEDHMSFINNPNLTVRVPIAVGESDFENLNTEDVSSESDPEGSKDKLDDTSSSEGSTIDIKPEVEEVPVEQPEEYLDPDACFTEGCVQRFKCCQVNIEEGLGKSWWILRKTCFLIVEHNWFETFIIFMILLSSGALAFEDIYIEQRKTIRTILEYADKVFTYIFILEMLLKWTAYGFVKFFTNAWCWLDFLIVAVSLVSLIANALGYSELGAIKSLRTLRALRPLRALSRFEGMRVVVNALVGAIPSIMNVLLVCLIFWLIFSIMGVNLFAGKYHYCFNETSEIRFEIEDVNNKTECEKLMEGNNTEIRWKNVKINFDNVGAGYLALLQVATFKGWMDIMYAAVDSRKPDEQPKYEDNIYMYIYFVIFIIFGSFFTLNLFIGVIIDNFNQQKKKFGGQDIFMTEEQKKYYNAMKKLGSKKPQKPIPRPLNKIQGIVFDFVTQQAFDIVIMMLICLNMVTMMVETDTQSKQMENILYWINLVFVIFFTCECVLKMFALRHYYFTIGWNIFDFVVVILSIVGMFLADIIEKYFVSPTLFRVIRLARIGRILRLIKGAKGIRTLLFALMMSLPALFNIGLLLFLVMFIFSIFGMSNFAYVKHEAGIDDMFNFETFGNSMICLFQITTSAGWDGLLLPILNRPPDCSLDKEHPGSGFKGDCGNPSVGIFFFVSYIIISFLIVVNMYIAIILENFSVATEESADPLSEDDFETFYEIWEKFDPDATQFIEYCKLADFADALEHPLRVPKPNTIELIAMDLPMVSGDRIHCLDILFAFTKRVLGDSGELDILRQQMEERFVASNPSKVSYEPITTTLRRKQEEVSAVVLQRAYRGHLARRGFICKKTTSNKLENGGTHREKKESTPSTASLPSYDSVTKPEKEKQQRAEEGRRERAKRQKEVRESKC
T1 sequence (P35499 whole entry): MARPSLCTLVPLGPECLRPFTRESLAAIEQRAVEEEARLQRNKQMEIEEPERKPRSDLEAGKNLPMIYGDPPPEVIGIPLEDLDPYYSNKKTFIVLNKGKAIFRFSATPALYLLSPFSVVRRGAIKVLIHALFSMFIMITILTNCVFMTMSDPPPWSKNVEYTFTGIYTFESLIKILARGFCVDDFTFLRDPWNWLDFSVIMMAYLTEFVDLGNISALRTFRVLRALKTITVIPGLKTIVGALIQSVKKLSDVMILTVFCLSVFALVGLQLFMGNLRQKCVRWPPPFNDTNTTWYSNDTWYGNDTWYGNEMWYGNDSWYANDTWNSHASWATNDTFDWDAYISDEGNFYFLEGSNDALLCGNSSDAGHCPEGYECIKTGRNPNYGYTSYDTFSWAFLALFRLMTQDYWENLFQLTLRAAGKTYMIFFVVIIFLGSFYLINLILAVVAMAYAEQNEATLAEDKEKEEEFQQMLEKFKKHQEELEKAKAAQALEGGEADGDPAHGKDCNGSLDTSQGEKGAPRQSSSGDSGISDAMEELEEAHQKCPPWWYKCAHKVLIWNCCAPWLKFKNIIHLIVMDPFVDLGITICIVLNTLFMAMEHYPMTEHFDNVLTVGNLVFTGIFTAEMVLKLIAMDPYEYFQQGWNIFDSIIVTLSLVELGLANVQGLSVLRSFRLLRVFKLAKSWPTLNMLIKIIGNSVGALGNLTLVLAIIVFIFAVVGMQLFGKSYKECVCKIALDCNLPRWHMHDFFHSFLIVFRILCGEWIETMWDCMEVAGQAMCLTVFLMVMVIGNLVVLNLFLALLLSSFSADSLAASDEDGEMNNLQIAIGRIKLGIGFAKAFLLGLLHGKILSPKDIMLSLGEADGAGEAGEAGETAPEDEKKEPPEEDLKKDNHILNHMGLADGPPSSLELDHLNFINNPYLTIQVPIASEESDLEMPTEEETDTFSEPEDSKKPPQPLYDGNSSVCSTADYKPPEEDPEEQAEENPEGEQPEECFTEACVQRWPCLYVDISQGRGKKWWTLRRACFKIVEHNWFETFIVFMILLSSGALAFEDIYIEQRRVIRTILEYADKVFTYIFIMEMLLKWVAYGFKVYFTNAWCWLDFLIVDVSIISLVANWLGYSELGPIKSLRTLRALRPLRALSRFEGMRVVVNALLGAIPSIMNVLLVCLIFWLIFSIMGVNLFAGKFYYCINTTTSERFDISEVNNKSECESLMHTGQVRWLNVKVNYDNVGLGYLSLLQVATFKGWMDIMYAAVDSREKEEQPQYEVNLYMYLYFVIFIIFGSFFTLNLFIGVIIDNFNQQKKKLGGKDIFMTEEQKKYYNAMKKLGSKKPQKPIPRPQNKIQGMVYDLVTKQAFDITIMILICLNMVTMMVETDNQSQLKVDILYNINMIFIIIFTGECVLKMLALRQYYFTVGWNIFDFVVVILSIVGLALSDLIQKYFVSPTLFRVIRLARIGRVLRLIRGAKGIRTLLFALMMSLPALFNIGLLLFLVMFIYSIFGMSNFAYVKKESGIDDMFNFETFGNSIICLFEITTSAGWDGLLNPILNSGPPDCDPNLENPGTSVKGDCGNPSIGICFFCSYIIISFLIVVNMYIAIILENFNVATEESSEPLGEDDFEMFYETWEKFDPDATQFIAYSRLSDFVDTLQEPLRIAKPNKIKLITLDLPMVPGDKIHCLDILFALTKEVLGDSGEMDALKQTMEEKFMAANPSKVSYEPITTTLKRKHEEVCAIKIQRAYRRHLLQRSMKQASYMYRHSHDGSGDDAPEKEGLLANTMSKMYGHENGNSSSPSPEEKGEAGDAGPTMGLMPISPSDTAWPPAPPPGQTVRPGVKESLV

IC50 [2]: 3.3 µM
IC50 [3]: 4 µM
IC50 [5]: 0.88 µM
solubility [6]: 24 µM (≈ 9.97 µg/mL)
inhibition at 10 µM (NaV1.1): 53%
half-life [7]: 6.58 h
half-life [8]: 3.33 h
half-life [9]: 5.9 h
inhibition (Homo sapiens): inactive
IC50 (Oryctolagus cuniculus [11]): 0.7 µM
EC50 (Oryctolagus cuniculus [16]): 1.7 µM
IC50 [18]: 96 µM
IC50 [19]: 16 µM
IC50 [20]: 13 µM
IC50 [21]: 28 µM
IC50 [22]: 18.8 µM
IC50 [23]: 3.5 µM
inhibition (INH) [24]: Not Active
IC50 [25]: 51 µM
IC50 [26]: 0.62 µM
CLint scaled [27]: 2.67 mL/min/kg
CLint scaled [28]: 1 mL/min/kg
CLint scaled [29]: 6 mL/min/kg
CLint scaled [30]: < 0.25 mL/min/kg
clearance [31]: 2.33 mL/min/kg
clearance [32]: 0.7 mL/min/kg
clearance [33]: 1.83 mL/min/kg
Vd [34]: 2.5 L/kg
Vd [35]: 1.6 L/kg
Vd [36]: 1.5 L/kg
half-life [37]: 13 h
half-life [38]: 27.9 h
half-life [39]: 5 h
bioavailability [40]: 91%
bioavailability [41]: 100%
bioavailability [42]: 39%
Papp A→B [43]: 34.6 ×10⁻⁶ cm/s
Papp B→A [49]: 29 ×10⁻⁶ cm/s
SMILES: O=C1c2cc(-c3ccc(OC(F)(F)F)cc3)ccc2OCCN1Cc1ncccn1 [ELECLAZINE]
EC50 (Oryctolagus cuniculus [1]): 0.19 µM
Activity (Oryctolagus cuniculus [1]; time 60.0 min): Dose-dependent effect
Emax (Oryctolagus cuniculus [4]): 93%
Activity (Oryctolagus cuniculus [10]): 62%
inhibition at 3 µM (NaV1.5): 24%
Activity (Oryctolagus cuniculus [12]): Active
inhibition in vivo at 0.5 µM (Oryctolagus cuniculus [13]): 93%
Activity (Oryctolagus cuniculus [14]): Active
Activity (Oryctolagus cuniculus [15]): Active
Activity (Oryctolagus cuniculus [17]): 100%
Activity (Oryctolagus cuniculus [44]): 55%
Activity (Oryctolagus cuniculus [45]): 93%
Activity [46]: Non-Toxic
Activity [47]: Non-Toxic
Activity [48]: Non-Toxic
Activity [50]: Toxic
Activity [51]: Toxic
